The text below walks through data of ChEMBL document CHEMBL3286337, “Synthesis, biological evaluation and structure-activity relationships of new phthalazinedione derivatives with vasorelaxant activity” (Eur J Med Chem, 2014).

In data set [1] the test system is Aorta. In words: Vasorelaxant activity in Wistar rat endothelium-intact thoracic aortic rings assessed as inhibition of phenylephrine-induced contraction. Type of data set: functional, tissue-based.
The subject of data set [2] is Aorta. In words: Vasorelaxant activity in Wistar rat endothelium-denuded thoracic aortic rings assessed as inhibition of phenylephrine-induced contraction. Type of data set: functional, tissue-based.
Data set [3] has as its system Aorta. In words: Vasorelaxant activity in Wistar rat endothelium-intact thoracic aortic rings assessed as inhibition of phenylephrine-induced contraction at 200 uM. It is filed as functional.
In data set [4] the test system is Aorta. Description: Vasorelaxant activity in Wistar rat endothelium-denuded thoracic aortic rings assessed as inhibition of phenylephrine-induced contraction at 200 uM. Type of data set: functional, tissue-based.
The subject of data set [5] is Aorta. In words: Vasorelaxant activity in Wistar rat endothelium-denuded thoracic aortic rings assessed as inhibition of phenylephrine-induced contraction relative to endothelium-intact thoracic aortic rings in presence of 1 uM of acetylcholine. It is filed as functional.
Data set [6] is described as follows: Cytotoxicity against rat A7r5 cells assessed as reduction of cell viability at 50 uM after 24 hrs by MTT assay. It is filed as cell-based. The note with it: a7r5, 24 h. The method in brief: (§1)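 A7r5 embryonic rat aorta smooth muscle cells seeded at 20 × 10^3/cm^2 and incubated overnight. Compounds added with DMSO (1%) for 24 h; untreated cells served as negative control. MTT solution (5 mg/ml in PBS) added, 2 h at 37 C, absorbance read at 540 nm. Viability = A(treatment)/A(negative control) × 100%. Mean ± S.E.M of at least 5 experiments.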

Data set [7] in a line: Cytotoxicity against rat A7r5 cells assessed as reduction of cell viability at 25 uM after 24 hrs by MTT assay. It is filed as cell-based. The following applies: a7r5, 24 h. An outline of the steps:
as §1

The structures appear in SMILES notation. Active and inactive are the calls of the source. The rule behind the calls is not given here.

For the compound `Cn1c(=O)c2ccccc2c(=O)n1CCBr`, the EC50 in the data set with Aorta [1] amounted to 1.7 µM; in the data set with Aorta [2] it was 8.46 µM.

As for `Cn1c(=O)c2cccc(Cl)c2c(=O)n1CCN=[N+]=[N-]`, the EC50 with Aorta [1] came out at 6.35 µM; in the data set with Aorta [2], 13.2 µM.

Consider `Cn1[nH]c(=O)c2ccccc2c1=O`, for which the inhibition result with Aorta [3] and with Aorta [4] was “inactive” in each case.

`Cn1c(=O)c2c(Cl)cccc2c(=O)n1CCCN`: the EC50 amounted to 8.51 µM with Aorta [1] and 30.2 µM with Aorta [2]. In the data set with Aorta [5], the “inhibition (INH)” value came out at 53.6%.

For the compound `Cn1c(=O)c2cccc(Cl)c2c(=O)n1CCCN`, the EC50 in the data set on Aorta [1] was 44.7 µM. Besides, in the data set on Aorta [4], the inhibition entry was “inactive”.

As for `Cn1[nH]c(=O)c2c(Cl)cccc2c1=O`, the inhibition result in the data set with Aorta [3] and in the data set on Aorta [4] was “inactive” in each case.

Turning to `Cn1c(=O)c2cccc(Cl)c2c(=O)n1CCBr`, the values for the EC50 with Aorta [1] and in the data set with Aorta [2] were 7.95 µM and 20.2 µM, respectively.

For the compound `Cn1c(=O)c2ccccc2c(=O)n1CCCBr`, the values for the EC50 with Aorta [1] and with Aorta [2] were 3.1 µM and 15.5 µM, respectively.

For the compound `Cn1c(=O)c2cccc(Cl)c2c(=O)n1CCCBr`, the EC50 with Aorta [1] turned out to be 3.36 µM; in the data set on Aorta [2] it was 6.71 µM.

`Cn1c(=O)c2ccccc2c(=O)n1CCCN=[N+]=[N-]`: the EC50 in the data set on Aorta [1] came out at 2.35 µM; in the data set on Aorta [2] it was 3.71 µM.

As to `Cn1c(=O)c2ccccc2c(=O)n1CCNC(=O)OC(C)(C)C`, the figures for the EC50 in the data set on Aorta [1] and in the data set with Aorta [2] were 2.44 µM and 14.6 µM, respectively.

For `Cn1c(=O)c2c(Cl)cccc2c(=O)n1CCN=[N+]=[N-]`, the figures for the EC50 with Aorta [1] and in the data set with Aorta [2] were 4.12 µM and 13.1 µM, respectively.

On to `Cn1c(=O)c2c(Cl)cccc2c(=O)n1CCCBr`, for which the EC50 in the data set on Aorta [1] is 6.61 µM; in the data set with Aorta [2], 27.2 µM.

Consider `Cn1c(=O)c2c(Cl)cccc2c(=O)n1CCN`, for which, in the data set on Aorta [1], the EC50 was 48.7 µM. The inhibition entry in the data set with Aorta [4] is “inactive”.

For `Cn1c(=O)c2c(Cl)cccc2c(=O)n1CCNC(=O)OC(C)(C)C`, the results for the half-maximal effective concentration (EC50) in the data set with Aorta [1] and in the data set on Aorta [2] were 2.53 µM and 5.57 µM, respectively. For the same compound, the Activity entry was “Toxic” in data set [6] and “Non-toxic” in data set [7].

As for `Cn1c(=O)c2cccc(Cl)c2c(=O)n1CCCNC(=O)OC(C)(C)C`, the EC50 with Aorta [1] was found to be 4.78 µM; in the data set on Aorta [2] it was 18.2 µM. For the same compound, the Activity entry is given as “Toxic” in data set [6] and “Non-toxic” in data set [7].

In the case of `Cn1c(=O)c2cccc(Cl)c2c(=O)n1CCCN=[N+]=[N-]`, the concentration for a half-maximal effect (EC50) was 4.31 µM in the data set with Aorta [1] and 7.44 µM with Aorta [2]. The Activity result in data set [6] is “Toxic”; in data set [7] it was “Non-toxic”.

With `Cn1c(=O)c2ccccc2c(=O)n1CCN=[N+]=[N-]`, the EC50 was determined as 10 µM in the data set with Aorta [1] and 15.9 µM in the data set with Aorta [2].

In the case of `CN1C(=O)CN=C(c2ccccc2)c2cc(Cl)ccc21` [DIAZEPAM], the values for the EC50 with Aorta [1] and with Aorta [2] were 69 µM and 77.2 µM, respectively.

As for `Cn1c(=O)c2cccc(Cl)c2c(=O)n1CCN`, the inhibition at 200 µM in the data set with Aorta [3] was found to be 50%. Also, in the data set on Aorta [4], the inhibition entry is “inactive”.

For the compound `Cn1c(=O)c2ccccc2c(=O)n1CCCN`, the inhibition at 200 µM in the data set on Aorta [3] came to 50%. The inhibition result in the data set on Aorta [4] is “inactive”.

Turning to `Cn1c(=O)c2ccccc2c(=O)n1CCCNC(=O)OC(C)(C)C`, the EC50 worked out at 3.96 µM in the data set on Aorta [1] and 23.6 µM in the data set with Aorta [2].

Regarding `Cn1c(=O)c2ccccc2c(=O)n1CCN`, the inhibition at 200 µM in the data set with Aorta [3] is 50%. In the data set on Aorta [4], the inhibition entry was “inactive”.

As to `Cn1c(=O)c2cccc(Cl)c2c(=O)n1CCNC(=O)OC(C)(C)C`, the results for the EC50 in the data set on Aorta [1] and with Aorta [2] were 3.45 µM and 13.3 µM, respectively. Also, the Activity entry in data set [6] is recorded as “Toxic”; in data set [7], “Non-toxic”.

For `Cn1[nH]c(=O)c2cccc(Cl)c2c1=O`, the inhibition result in the data set on Aorta [3] and in the data set on Aorta [4] was “inactive” each time.

In the case of `Cn1c(=O)c2c(Cl)cccc2c(=O)n1CCCNC(=O)OC(C)(C)C`, the EC50 amounted to 2.15 µM with Aorta [1] and 4.85 µM with Aorta [2]. The Activity result in data set [6] was “Toxic”; in data set [7], “Non-toxic”.

Consider `NNc1nncc2ccccc12` [HYDRALAZINE], for which the EC50 with Aorta [1] was 1180 µM; in the data set on Aorta [2] it was 1320 µM.

For `Nc1cc(-c2ccncc2)c[nH]c1=O` [INAMRINONE], the EC50 in the data set on Aorta [1] turned out to be 17 µM; in the data set on Aorta [2] it was 28 µM.

As to `Cn1c(=O)c2c(Cl)cccc2c(=O)n1CCCN=[N+]=[N-]`, the EC50 was 2.33 µM in the data set on Aorta [1] and 11.7 µM with Aorta [2].

Turning to `Cn1c(=O)c2c(Cl)cccc2c(=O)n1CCBr`, the EC50 with Aorta [1] was 7.35 µM; with Aorta [2], 32.5 µM.
